Assay results taken from PubChem BioAssay AID602134 (Broad Institute, 2011).

Experiment: transferrin endocytosis inhibition in mSR-BI cells, dose response, selectivity assay for SR-BI HDL uptake inhibitor project, imaging, Alexa594-transferrin, dry powder (AID 602134)
Details: series mostly up to 35 µM; transferrin uptake change vs neutral control, negative = inhibition: at the top concentration;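 active = falling transferrin uptake with a fitted half-maximal potency at or below twice the top valid tested dose; inconclusive = flat fit with a 30 to 70% drop, or poor fit; inactive = the rest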
Outline: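 Reagent: Alexa-594-labelled transferrin at 30 µg/mL final. Test system: mSR-BI cells. Times: transferrin uptake 30 min at 37 °C, stopped on ice. Read-out basis: normalized percent of cells with above-threshold perinuclear transferrin. Buffer or medium: serum-free DMEM with 1% BSA after serum wash. Measured by: high-content fluorescence imaging of Alexa-594 transferrin, DAPI nuclear stain.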

Transferrin uptake change vs neutral control, negative = inhibition, inactive:
CCC(=O)N1CCc2cc(-c3csc(NC(=O)c4ccc(F)c(OC)c4)n3)ccc21 44.9%
C[C@H](C(=O)NC1CCCC1)N(C(=O)Cn1nnc(-c2ccc3c(c2)OCO3)n1)C1CCCCC1 27.8%
CCCCCCC1CCC/C1=N\NC(N)=S (configuration not stated) -4.54%
C[C@@H]1CN([C@H](C)CO)C(=O)c2cc(NC(=O)Cc3cn(C)c4ccccc34)ccc2O[C@H]1CN(C)S(=O)(=O)c1ccc(Cl)cc1 25.5%
CCNC(=O)N1CCc2cc(-c3csc(NC(=O)c4cc(OC)cc(OC)c4)n3)ccc21 -0.582%
COc1c(NC(=O)C(=O)c2ccc(OCCN3CCOCC3)c3ccccc23)cc(C(C)(C)C)cc1NS(C)(=O)=O 9.84%
COc1cc(OC)cc(C(=O)Nc2nc(-c3ccc4c(c3)CCN4C(=O)CN(C)C)cs2)c1 -33.9%
CCC(=O)N1CCc2cc(-c3csc(NC(=O)c4cccc(OC)c4)n3)ccc21 28.3%
COCC(=O)N1CCc2cc(-c3csc(NC(=O)c4cc(OC)cc(OC)c4)n3)ccc21 16.9%
CCC(=O)N1CC(C)(C)c2cc(-c3csc(NC(=O)c4cc(OC)cc(OC)c4)n3)ccc21 3.48%
CC(=O)N1CCc2cc(-c3nc(NC(=O)c4cccc(OC(F)(F)F)c4)sc3C)ccc21 16.8%
COc1ccc(-c2cc(CC(=O)N(C3CCCCC3)C(C)C(=O)NC3CCCC3)no2)cc1OC (configuration not stated) 31.6%
